{"source": "ChEMBL document CHEMBL1255290", "about": "“Characterization of a novel human immunodeficiency virus type 1 protease inhibitor, A-790742” (Antimicrob Agents Chemother, 2008)", "key": {"[1]": {"system": "Human immunodeficiency virus 1", "test": "(§1) Antiviral activity against HIV1 pNL4-3 infected in human MT4 cells derived from 6 viral passages with 16 nM A-790742 harboring protease I84V mutation assessed as reduction in viral cytopathogenicity treated 1 hr post infection measured 5 days post infection by MTT assay relative to wild type HIV1 pNL4-3", "assay_type": "functional", "procedure,_shortened": "(§2)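 Selection: MT-4 cells infected with parental pNL4-3 or RF (MOI 0.003, 2 h), then passaged under rising selecting drug whenever supernatant p24 (ELISA) exceeded 10 ng/ml. Passage viruses titred by TCID50 (Spearman-Karber). Assay: 10^6 MT-4 cells infected at MOI 0.003 for 1 h, washed, and seeded at 10^4 cells/well with eight serial dilutions, triplicate, 0.5% DMSO final. Day-5 MTT read-out; EC50 fold-change versus parental wild type.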"}, "[2]": {"system": "Human immunodeficiency virus 1", "test": "Antiviral activity against HIV1 clone3 infected in HEK293 cells harboring A-790742-selected protease L33F, K45I, V82L, and I84V mutation assessed as reduction in viral replication by luciferase reporter gene assay relative to wild type HIV1 pNL4-3", "assay_type": "functional", "procedure,_shortened": "(§3)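 Single-cycle assay: HEK-293 cells were cotransfected with luciferase-reporter HIV-1 protease clones plus a VSV-G expression vector. After 4 h, cells were replated at 2 × 10⁴/well over serial inhibitor dilutions in triplicate. Pseudovirus collected at 48 h infected fresh HEK-293 (10⁴/well). Luciferase read 48 h later gave % inhibition versus untreated and EC50. Fold change against WT pNL4-3-Luc (clones 1-4) or RF-Luc (clone 5) is the mean of three experiments.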"}, "[3]": {"system": "Human immunodeficiency virus 1", "test": "as §1, with “7” for “6”, “32” for “16”", "assay_type": "functional", "procedure,_shortened": "as §2"}, "[4]": {"system": "Human immunodeficiency virus 1", "test": "(§4) Antiviral activity against HIV1 P13 infected in human MT4 cells derived from viral passages with A-790742 harboring protease M46I, L63P, A71V, and V82G mutation assessed as reduction in viral cytopathogenicity treated 1 hr post infection measured 5 days post infection by MTT assay relative to wild type HIV1 RF", "assay_type": "functional", "procedure,_shortened": "(§5)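 For the assay, 10⁶ MT-4 cells were infected at MOI 0.003, washed after 1 h, and plated at 10⁴ cells/well with eight serial compound dilutions in triplicate (0.5% DMSO final). MTT cytopathic read-out at day 5; EC50 from dose-response fitting.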"}, "[5]": {"system": "Human immunodeficiency virus 1", "test": "Antiviral activity against HIV1 isolate 3 infected in human MT4 cells obtained from protease inhibitor-resistant patient harboring protease L10I, E35D, N37D, M461, I54V, L63P, A71V, T74P, I84V, L90M, I93L mutation derived from viral passages with Lopinavir assessed as reduction in viral cytopathogenicity treated 1 hr post infection measured 5 days post infection by MTT assay relative to wild type …", "assay_type": "functional"}, "[6]": {"system": "Human immunodeficiency virus 1", "test": "(§6) Antiviral activity against HIV1 P15 infected in human MT4 cells derived from viral passages with A-790742 harboring protease L33L/F, K45I, V82L, and I84V mutation assessed as reduction in viral cytopathogenicity treated 1 hr post infection measured 5 days post infection by MTT assay relative to wild type HIV1 pNL4-3", "assay_type": "functional", "procedure,_shortened": "as §5"}, "[7]": {"system": "Human immunodeficiency virus 1", "test": "Antiviral activity against HIV1 isolate 6 infected in human MT4 cells obtained from protease inhibitor-resistant patient harboring protease L10I, L24I, M46I, I54V, K55R, Q58E, L63P, I64V, A71V, V82A, T91A mutation derived from viral passages with Lopinavir assessed as reduction in viral cytopathogenicity treated 1 hr post infection measured 5 days post infection by MTT assay relative to wild type …", "assay_type": "functional"}, "[8]": {"system": "Human immunodeficiency virus 1", "test": "as §6, with “pNL4-3” for “P15”, “from 15” for “from”, “with 560 nM” for “with”, “V82L,” for “V82L, and”", "assay_type": "functional", "procedure,_shortened": "as §2"}, "[9]": {"system": "Human immunodeficiency virus 1", "test": "as §4, with “RF” for “P13”, “from 15” for “from”, “with 500 nM” for “with”, “A71V,” for “A71V, and”", "assay_type": "functional", "procedure,_shortened": "as §2"}, "[10]": {"system": "Human immunodeficiency virus 1", "test": "Antiviral activity against HIV1 isolate 13 infected in human MT4 cells obtained from protease inhibitor-resistant patient harboring protease L10I, K14R, L33F, E34Q, R41K, K45R, M46I, I50V, K55R, L63P, A71V, G73T, V77I, V82A, L90M, I93L mutation derived from viral passages with Lopinavir assessed as reduction in viral cytopathogenicity treated 1 hr post infection measured 5 days post infection by …", "assay_type": "functional"}, "[11]": {"system": "Human immunodeficiency virus 1", "test": "as §6, with “pNL4-3” for “P15”, “from 21” for “from”, “with 2000 nM” for “with”, “L23I, L33F,” for “L33L/F,”, “K45I, A71A/V, V77I,” for “K45I,”, “V82L,” for “V82L, and”", "assay_type": "functional", "procedure,_shortened": "as §2"}, "[12]": {"system": "Human immunodeficiency virus 1", "test": "Antiviral activity against HIV1 isolate 4 infected in human MT4 cells obtained from protease inhibitor-resistant patient harboring protease N37T, M46I, Q58E, I64V, T74K, V77I, V82F, L90M mutation derived from viral passages with Lopinavir assessed as reduction in viral cytopathogenicity treated 1 hr post infection measured 5 days post infection by MTT assay relative to wild type HIV1 pNL4-3", "assay_type": "functional"}, "[13]": {"system": "Human immunodeficiency virus 1", "test": "as §6, with “P21” for “P15”, “L23I, L33F,” for “L33L/F,”, “K45I, A71A/V, V77I,” for “K45I,”", "assay_type": "functional", "procedure,_shortened": "as §5"}, "[14]": {"system": "Human immunodeficiency virus 1", "test": "as §1, with “10” for “6”, “140” for “16”, “protease V82V/L and” for “protease”", "assay_type": "functional", "procedure,_shortened": "as §2"}, "[15]": {"system": "Human immunodeficiency virus 1", "test": "Antiviral activity against HIV1 RF infected in human MT4 cells derived from 8 viral passages with 52 nM A-790742 harboring protease V75I mutation assessed as reduction in viral cytopathogenicity treated 1 hr post infection measured 5 days post infection by MTT assay relative to wild type HIV1 RF", "assay_type": "functional", "procedure,_shortened": "as §2"}, "[16]": {"system": "Human immunodeficiency virus 1", "test": "Antiviral activity against HIV1 isolate 2 infected in human MT4 cells obtained from protease inhibitor-resistant patient harboring protease L10I, I15V, G16E, K20R, E35D, M36I, R41K, I54A, R57K, Q61D, A71V, I72R, V82A, L89I, L90M, Q92K mutation derived from viral passages with Lopinavir assessed as reduction in viral cytopathogenicity treated 1 hr post infection measured 5 days post infection by …", "assay_type": "functional"}, "[17]": {"system": "Human immunodeficiency virus 1", "test": "as §1, with “5” for “6”, “12” for “16”", "assay_type": "functional", "procedure,_shortened": "as §2"}, "[18]": {"system": "Human immunodeficiency virus 1", "test": "Antiviral activity against HIV1 clone2 infected in HEK293 cells harboring A-790742-selected protease V82L mutation assessed as reduction in viral replication by luciferase reporter gene assay relative to wild type HIV1 pNL4-3", "assay_type": "functional", "procedure,_shortened": "as §3"}, "[19]": {"system": "Human immunodeficiency virus 1", "test": "as §6, with “pNL4-3” for “P15”, “from 18” for “from”, “with 900 nM” for “with”, “L33F,” for “L33L/F,”, “K45I, A71A/V, V77V/I,” for “K45I,”, “V82L,” for “V82L, and”", "assay_type": "functional", "procedure,_shortened": "as §2"}, "[20]": {"system": "Human immunodeficiency virus 1", "test": "as §4, with “RF” for “P13”, “from 10” for “from”, “with 160 nM” for “with”, “protease” for “protease M46I, L63P,”, “A71V,” for “A71V, and”", "assay_type": "functional", "procedure,_shortened": "as §2"}, "[21]": {"system": "Human immunodeficiency virus 1", "test": "Antiviral activity against HIV1 P25 infected in human MT4 cells harboring protease L10F, G16E, V32I, M46I, I47A, H69Y, I84V, and T91S mutation derived from viral passages with Lopinavir assessed as reduction in viral cytopathogenicity treated 1 hr post infection measured 5 days post infection by MTT assay", "assay_type": "functional, organism-based", "settings": "Human immunodeficiency virus 1, P25, MT4", "procedure,_shortened": "as §5"}, "[22]": {"system": "Human immunodeficiency virus 1", "test": "Antiviral activity against HIV1 RF infected in human MT4 cells derived from 6 viral passages with 16 nM A-790742 harboring wild-type protease assessed as reduction in viral cytopathogenicity treated 1 hr post infection measured 5 days post infection by MTT assay relative to wild type HIV1 RF", "assay_type": "functional", "procedure,_shortened": "as §2"}, "[23]": {"system": "Human immunodeficiency virus 1", "test": "Antiviral activity against HIV1 clone5 infected in HEK293 cells harboring A-790742-selected protease L63P, A71V, and V82G mutation assessed as reduction in viral replication by luciferase reporter gene assay relative to wild type HIV1 RF", "assay_type": "functional", "procedure,_shortened": "as §3"}, "[24]": {"system": "Human immunodeficiency virus 1", "test": "Antiviral activity against wild-type HIV1 RF infected in human MT4 cells assessed as reduction in viral cytopathogenicity treated 1 hr post infection measured 5 days post infection in absence of human serum by MTT assay", "assay_type": "functional, organism-based", "settings": "Human immunodeficiency virus 1, RF", "procedure,_shortened": "as §5"}, "[25]": {"system": "Human immunodeficiency virus 1", "test": "as §1, with “9” for “6”, “80” for “16”, “protease V82V/L and” for “protease”", "assay_type": "functional", "procedure,_shortened": "as §2"}, "[26]": {"system": "Human immunodeficiency virus 1", "test": "Antiviral activity against HIV1 isolate 12 infected in human MT4 cells obtained from protease inhibitor-resistant patient harboring protease L10I, I13V, K20I, E35D, M36I, M46I, I50V, I54V, R57K, I62V, L63P, A71V, V82A, L89V, L90M, Q92K mutation derived from viral passages with Lopinavir assessed as reduction in viral cytopathogenicity treated 1 hr post infection measured 5 days post infection by …", "assay_type": "functional"}, "[27]": {"system": "Human immunodeficiency virus 1", "test": "as §1, with “8” for “6”, “50” for “16”, “protease V82V/L,” for “protease”", "assay_type": "functional", "procedure,_shortened": "as §2"}, "[28]": {"system": "Human immunodeficiency virus 1", "test": "Antiviral activity against HIV1 isolate 5 infected in human MT4 cells obtained from protease inhibitor-resistant patient harboring protease L10F, I15V, M46I, L63P, A71V, I72L, V82T, I84V, I85V, L90M mutation derived from viral passages with Lopinavir assessed as reduction in viral cytopathogenicity treated 1 hr post infection measured 5 days post infection by MTT assay relative to wild type HIV1 …", "assay_type": "functional"}, "[29]": {"system": "Human immunodeficiency virus 1", "test": "Antiviral activity against HIV1 isolate 7 infected in human MT4 cells obtained from protease inhibitor-resistant patient harboring protease L10I, M46M/L, G48V, I54V, L63P, A71V, I72M, V77I, V82A, L90M, I93L mutation derived from viral passages with Lopinavir assessed as reduction in viral cytopathogenicity treated 1 hr post infection measured 5 days post infection by MTT assay relative to wild …", "assay_type": "functional"}}, "data": [{"smiles": "COC(=O)N[C@H](C(=O)N[C@H](Cc1ccc(-c2ccccn2)cc1)C[C@H](O)[C@H](Cc1ccccc1)NC(=O)[C@@H](N1CCN(Cc2cccc(C(C)(C)O)n2)C1=O)C(C)(C)C)C(C)(C)C", "values": [{"measurement": "Ratio EC50", "setting": "[1]", "result": 5.3}, {"measurement": "Ratio EC50", "setting": "[2]", "result": 23}, {"measurement": "Ratio EC50", "setting": "[3]", "result": 10.7}, {"measurement": "Ratio EC50", "setting": "[4]", "result": 72}, {"measurement": "Ratio EC50", "setting": "[5]", "result": 33}, {"measurement": "Ratio EC50", "setting": "[6]", "result": 29}, {"measurement": "Ratio EC50", "setting": "[7]", "result": 1}, {"measurement": "Ratio EC50", "setting": "[8]", "result": 186.7}, {"measurement": "Ratio EC50", "setting": "[9]", "result": 100}, {"measurement": "Ratio EC50", "setting": "[10]", "result": 2}, {"measurement": "Ratio EC50", "setting": "[11]", "result": 666.7}, {"measurement": "Ratio EC50", "setting": "[12]", "result": 1}, {"measurement": "Ratio EC50", "setting": "[13]", "result": ">2500"}, {"measurement": "Ratio EC50", "setting": "[14]", "result": 46.7}, {"measurement": "Ratio EC50", "setting": "[15]", "result": 10.4}, {"measurement": "Ratio EC50", "setting": "[16]", "result": 12}, {"measurement": "Ratio EC50", "setting": "[17]", "result": 4}, {"measurement": "Ratio EC50", "setting": "[18]", "result": 22}, {"measurement": "Ratio EC50", "setting": "[19]", "result": 300}, {"measurement": "Ratio EC50", "setting": "[20]", "result": 32}, {"measurement": "EC50", "setting": "[21]", "result": 45, "unit": "nM"}, {"measurement": "Ratio EC50", "setting": "[22]", "result": 3.2}, {"measurement": "Ratio EC50", "setting": "[23]", "result": 72}, {"measurement": "EC50", "setting": "[24]", "result": 5, "unit": "nM"}, {"measurement": "Ratio EC50", "setting": "[25]", "result": 26.7}, {"measurement": "Ratio EC50", "setting": "[26]", "result": 1}, {"measurement": "Ratio EC50", "setting": "[27]", "result": 16.7}, {"measurement": "Ratio EC50", "setting": "[28]", "result": 2}, {"measurement": "Ratio EC50", "setting": "[29]", "result": 2}]}]}
